Each compound was assayed on Rattus norvegicus (assay: Effect on increase in reflex latent time after administration of 10 mg/kg of the compound). Conditions: not given.
Type: functional
How it was run: (§1)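 Rats (180-200 g), scopolamine-induced amnesia in a step-through passive avoidance task. Scopolamine 2 mg/kg ip 15 min before training; test substance suspended in 0.5% Tween-80, given ip at 1 or 10 mg/kg 30 min before training; vehicle controls. Retention tested 24 h later: latency to enter dark chamber (max 180 s) and % animals not entering. n=12 per group.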

In the case of CC(=O)N1CCOC1c1cccc(Cl)c1 (configuration not stated), the Number was 58%.

The compounds below were run on Rattus norvegicus (assay: Effect on latency to enter dark chamber after administration of 1 mg/kg of the compound). Conditions: not given.
Type: functional
How it was run: as §1

First: Oc1ccc(/C=N/c2nc3ccccc3s2)cc1
Second: Oc1ccc(/C=N/c2nccs2)cc1
The Number of the first is higher: 58% for the first, 42% for the second.

Compared with CC(=O)N1CCOC1c1cccc(Cl)c1 (configuration not stated), CN1[C@@H]2C[C@@H](OC(=O)[C@H](CO)c3ccccc3)C[C@H]1[C@@H]1O[C@@H]12 [SCOPOLAMINE] is higher in Number: 0% for the first, 17% for the second.

First: O=[N+]([O-])c1ccc(/C=N/c2nc(-c3ccccc3)cs2)cc1
Second: C(=N\c1nc(-c2ccccc2)cs1)/c1ccccc1
The Number of the first is higher: 58% for the first, 0% for the second.

Cc1csc(/N=C/c2ccc([N+](=O)[O-])cc2)n1 and O=[N+]([O-])c1ccc(/C=N/c2nccs2)cc1 are the same in Number: 42% for the first, 42% for the second.

Work on Clc1ccc(/C=N/c2nccs2)cc1 yielded a Number of 25%.

Going from Oc1ccc(/C=N/c2nc3ccccc3s2)cc1 to Oc1ccc(/C=N/c2nccs2)cc1, the Time rises from 15 s to 41 s.

First: CC(=O)N1CCOC1c1cccc(Cl)c1 (configuration not stated)
Second: Clc1ccc(/C=N/c2nccs2)cc1
The Time of the first is lower: 103 s for the first, 123 s for the second.

Compared with O=[N+]([O-])c1ccc(/C=N/c2nc(-c3ccccc3)cs2)cc1, C(=N\c1nc(-c2ccccc2)cs1)/c1ccccc1 is lower in Time: 88 s for the first, 68 s for the second.

First: Cc1csc(/N=C/c2ccc([N+](=O)[O-])cc2)n1
Second: O=[N+]([O-])c1ccc(/C=N/c2nccs2)cc1
The Time of the first is lower: 126 s for the first, 129 s for the second.

Each compound was assayed on Rattus norvegicus (assay: Effect on increase in reflex latent time after administration of 600 mg/kg of the compound). Conditions: not given.
Type: functional

Work on NC(=O)CN1CCCC1=O [PIRACETAM] yielded a Number of 58%.

What follows are compounds tested on Rattus norvegicus (assay: Effect on increase in reflex latent time after administration of 1 mg/kg of the compound). Conditions: not given.
Type: functional
How it was run: as §1

First: Oc1ccc(/C=N/c2nc3ccccc3s2)cc1
Second: Oc1ccc(/C=N/c2nccs2)cc1
The Time of the first is higher: 104 s for the first, 96 s for the second.

Going from CC(=O)N1CCOC1c1cccc(Cl)c1 (configuration not stated) to CN1[C@@H]2C[C@@H](OC(=O)[C@H](CO)c3ccccc3)C[C@H]1[C@@H]1O[C@@H]12 [SCOPOLAMINE], the Time rises from 25 s to 53 s.

First: O=[N+]([O-])c1ccc(/C=N/c2nc(-c3ccccc3)cs2)cc1
Second: C(=N\c1nc(-c2ccccc2)cs1)/c1ccccc1
The Time of the first is higher: 157 s for the first, 12 s for the second.

Going from Cc1csc(/N=C/c2ccc([N+](=O)[O-])cc2)n1 to O=[N+]([O-])c1ccc(/C=N/c2nccs2)cc1, the Time falls from 76 s to 68 s.

Compound Clc1ccc(/C=N/c2nccs2)cc1 has a Time of 61 s.

Species: Rattus norvegicus
Assay: […]
Type: functional
Conditions: dose 400 mg/kg

NC(=O)CN1CCCC1=O [PIRACETAM] gave a Number of 33%.

Each compound was assayed on Rattus norvegicus (assay: Effect on number of animals not entering the dark chamber after administration of 10 mg/kg of the compound). Conditions: not given.

First: Oc1ccc(/C=N/c2nc3ccccc3s2)cc1
Second: Oc1ccc(/C=N/c2nccs2)cc1
The Number of the first is lower: 0% for the first, 14% for the second.

First: O=[N+]([O-])c1ccc(/C=N/c2nc(-c3ccccc3)cs2)cc1
Second: C(=N\c1nc(-c2ccccc2)cs1)/c1ccccc1
The Number of the first is higher: 42% for the first, 33% for the second.

Cc1csc(/N=C/c2ccc([N+](=O)[O-])cc2)n1 and O=[N+]([O-])c1ccc(/C=N/c2nccs2)cc1 are the same in Number: 50% for the first, 50% for the second.

Clc1ccc(/C=N/c2nccs2)cc1 was tested, and the Number was 66%.

Each compound was assayed on Rattus norvegicus (assay: Effect on increase in reflex latent time after administration of 400 mg/kg of the compound). Conditions: not given.
Type: functional

NC(=O)CN1CCCC1=O [PIRACETAM] gave a Time of 75 s.

Source: ChEMBL document CHEMBL1138827, “Design of new cognition enhancers: from computer prediction to synthesis and biological evaluation” (2004)
